Test results from ChEMBL document CHEMBL2434878, “Synthesis and antimycobacterial activity of analogues of the bioactive natural products sampangine and cleistopholine” (Eur J Med Chem, 2013).
pIC50: −log10 of the molar value. Values after ≈ are worked out from the molar mass of the structure shown.

Columns and labels:
[1] = test system: Mycobacterium tuberculosis; experiment: Antimicrobial activity against Mycobacterium tuberculosis H37Rv ATCC 27294 expressing luciferase reporter gene infected in mouse J774 macrophages assessed as intracellular growth inhibition at 2 uM after 4 days by luminometry relative to untreated control; format: functional; details: H37Rv ATCC 27294, J774, 96 h, read-out: GI
Outline: (§1)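 J774.A1 murine macrophages were seeded at 40,000 cells/well, recovered overnight and infected with luminescent H37Rv. From 24 h post-infection, cells were treated for 4 days in DMEM with penicillin and fungizone, without gentamicin. Growth was read by luminescence after 1% n-decanal and expressed as percent inhibition versus untreated, in triplicate. Macrophage viability was checked by trypan blue.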

[2] = test system: Mycobacterium avium subsp. paratuberculosis; experiment: Antimicrobial activity against Mycobacterium avium subsp. paratuberculosis ATCC 15769 expressing luciferase reporter gene assessed as growth inhibition after 6 days by luminometry; format: functional; details: ATCC 15769, 144 h
[3] = test system: Mycobacterium tuberculosis; experiment: Antimicrobial activity against Mycobacterium tuberculosis H37Rv ATCC 27294 expressing luciferase reporter gene infected in mouse J774 macrophages assessed as intracellular growth inhibition at 0.5 uM after 4 days by luminometry relative to untreated control; format: functional; details: H37Rv ATCC 27294, J774, 96 h, read-out: GI; outline: as §1
[4] = test system: Mycobacterium tuberculosis; experiment: Antimicrobial activity against Mycobacterium tuberculosis H37Rv ATCC 27294 expressing luciferase reporter gene assessed as growth inhibition at 10 uM after 6 days by luminometry relative to control; format: functional; details: H37Rv ATCC 27294, 144 h, read-out: GI
Outline: (§2)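 Single-concentration screen of the luminescent H37Rv reporter strain in 7H9-10% FCS, inoculated at 50,000 RLU/ml, 6 days at 37 °C. Luminescence was read after n-decanal addition. Percent inhibition is versus the untreated culture, as the mean of triplicate cultures.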

[5] = Genotoxicity in human HepG2/C3A cells assessed as genomic DNA fragmentation at 10 uM after 24 hrs by comet assay; format: toxicity, cell-based
Outline: (§3)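 Alkaline comet assay: C3A cells at 100,000/well recovered overnight, then 24 h at 37 °C, 5% CO2 with serial dilutions from DMSO stock in DMEM + 10% FCS. Cells embedded in low-melting agarose, lysed 1 h, electrophoresed 20 min at 300 mA, neutralized, gel red stained. Tail DNA as % of head + tail DNA by fluorescence microscopy; Mann–Whitney test.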

[6] = Therapeutic index, ratio of IC50 for human HepG2/C3A cells to GI50 for Mycobacterium tuberculosis H37Rv ATCC 27294; format: cell-based; details: read-out: TI
Outline: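 TI is NI50/GI50. NI50 came from a neutral red uptake assay in C3A hepatocytes (40,000 cells/well, 24 h exposure at 37 °C, 3 h dye, OD 530 nm with 620 nm reference): the concentration reducing dye uptake by 50%. GI50 came from the 6-day luminescent H37Rv assay.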

[7] = test system: Mycobacterium tuberculosis; experiment: Antimicrobial activity against Mycobacterium tuberculosis H37Rv ATCC 27294 expressing luciferase reporter gene assessed as growth inhibition at 1 uM after 6 days by luminometry relative to control; format: functional; details: H37Rv ATCC 27294, 144 h, read-out: GI; outline: as §2
[8] = test system: Mycobacterium tuberculosis; experiment: Antimicrobial activity against Mycobacterium tuberculosis H37Rv ATCC 27294 expressing luciferase reporter gene assessed as reduction in bacterial count after 6 days by luminometry; format: functional; details: H37Rv ATCC 27294, 144 h
Outline: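 MIC by serial dilution in the 6-day luminescent H37Rv assay (7H9-10% FCS, 50,000 RLU/ml inoculum, triplicate wells, n-decanal read-out). MIC is the concentration giving at least one log10 reduction in signal versus the untreated control.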

Mycobacterium ulcerans = experiment: Antimicrobial activity against Mycobacterium ulcerans 1615 expressing luciferase reporter gene assessed as growth inhibition after 6 days by luminometry; format: functional; details: Mycobacterium ulcerans, 1615, 144 h
Outline: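 Luminescent M. ulcerans 1615 carrying pSMT1 luciferase plasmid, grown at 32 °C in 7H9 with 10% OADC and 0.2% glycerol. Serial dilutions from 10 mM DMSO stocks in 7H9 + 10% FCS; bacteria dosed at 50,000 RLU/ml, triplicate wells. After 6 days, light read over 10 s following 1% n-decanal in ethanol. GI50 taken at 50% growth reduction versus untreated culture.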

[9] = test system: Mycobacterium tuberculosis; experiment: Antimicrobial activity against Mycobacterium tuberculosis H37Rv ATCC 27294 expressing luciferase reporter gene assessed as growth inhibition after 6 days by luminometry; format: functional; details: H37Rv ATCC 27294, 144 h
Outline: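 Luminescent H37Rv (pSMT1, V. harveyi luciferase) was declumped by filtration, adjusted to 50,000 RLU/ml in 7H9-10% FCS, and exposed to serial compound dilutions in triplicate for 6 days at 37 °C. Light was read for 10 s after adding 1% n-decanal. GI50 is the concentration giving 50% growth reduction versus untreated culture.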

[10] = test system: Mycobacterium tuberculosis; experiment: Antimicrobial activity against Mycobacterium tuberculosis H37Rv ATCC 27294 expressing luciferase reporter gene infected in mouse J774 macrophages assessed as intracellular growth inhibition at 1 uM after 4 days by luminometry relative to untreated control; format: functional; details: H37Rv ATCC 27294, J774, 96 h, read-out: GI; outline: as §1
[11] = test system: Mycobacterium tuberculosis; experiment: Antimicrobial activity against Mycobacterium tuberculosis H37Rv ATCC 27294 expressing luciferase reporter gene assessed as growth inhibition at 0.1 uM after 6 days by luminometry relative to control; format: functional; details: H37Rv ATCC 27294, 144 h, read-out: GI; outline: as §2
[12] = Cytotoxicity against human HepG2/C3A cells after 24 hrs by neutral red dye uptake assay; format: cell-based
[13] = Antimicrobial activity against Mycobacterium avium subsp. avium ATCC 19698 expressing luciferase reporter gene assessed as growth inhibition after 6 days by luminometry; format: functional; details: ATCC 19698, 144 h
[14] = Genotoxicity in human HepG2/C3A cells assessed as genomic DNA fragmentation at 1 to 3 uM after 24 hrs by comet assay; format: toxicity, cell-based; outline: as §3
[15] = test system: Mycobacterium intracellulare; experiment: Antimicrobial activity against Mycobacterium intracellulare; format: functional
Mycolicibacterium aurum = experiment: Antimicrobial activity against Mycobacterium aurum A+; format: functional

Compound: COc1ccc(-c2cc(O)c3c(c2)C(=O)c2ccccc2C3=O)cc1
- inhibition of growth at 2 µM [1]: 42.3%
- GI50 [2]: 3.52 µM
- inhibition of growth at 0.5 µM [3]: 21.6%
- inhibition of growth at 10 µM [4]: 100%
- Activity [5]: Toxic
- selectivity ratio [6]: 4.2
- inhibition of growth at 1 µM [7]: 92%
- MIC90 [8]: 0.92 µM (≈ 0.304 µg/mL)
- GI50 (Mycobacterium ulcerans): 7.55 µM
- GI50 [9]: 450 nM
- inhibition of growth at 1 µM [10]: 27.6%
- inhibition of growth at 0.1 µM [11]: 35%
- pIC50 [12]: 5.73
- GI50 [13]: 3.01 µM
- Activity [14]: Non-toxic

Compound: CCOc1nc2c3c(ncc(Br)c3c1Br)-c1ccccc1C2=O
- MIC [15]: 25 µg/mL (≈ 57.6 µM)

Compound: O=C1c2cccnc2-c2nccc3c2c1nc1ccccc13 [ASCIDIDEMIN]
- MIC (Mycolicibacterium aurum): 0.25 µg/mL (≈ 0.882 µM)

Compound: O=C1c2ccccc2-c2nccc3ccnc1c23 [SAMPANGINE]
- MIC [15]: 0.78 µg/mL (≈ 3.36 µM)

Compound: O=C1c2ccccc2-c2nccc3c2c1nc1ccccc13 [BENZOSAMPANGINE]
- MIC [15]: 0.39 µg/mL (≈ 1.38 µM)

Compound: Cc1ccnc2c1C(=O)c1ccccc1C2=O [CLEISTOPHOLINE]
- MIC [15]: 12.5 µg/mL (≈ 56 µM)

Compound: COc1ccc(-c2cc3c(c(/C=C/N(C)C)n2)C(=O)c2ccccc2C3=O)cc1
- inhibition of growth at 2 µM [1]: 47.1%
- GI50 [2]: 3.06 µM
- inhibition of growth at 0.5 µM [3]: 9.3%
- inhibition of growth at 10 µM [4]: 100%
- Activity [5]: Non-toxic
- selectivity ratio [6]: 92.5
- inhibition of growth at 1 µM [7]: 100%
- MIC90 [8]: 0.88 µM (≈ 0.338 µg/mL)
- GI50 (Mycobacterium ulcerans): 7.65 µM
- GI50 [9]: 360 nM
- inhibition of growth at 1 µM [10]: 26.3%
- inhibition of growth at 0.1 µM [11]: 42%
- pIC50 [12]: 4.48
- GI50 [13]: 2.98 µM
- Activity [14]: Non-toxic

Compound: O=C1c2ccccc2-c2nccc3nc(-c4ccc(F)cc4)cc1c23
- inhibition of growth at 2 µM [1]: 65.5%
- GI50 [2]: 3.56 µM
- inhibition of growth at 0.5 µM [3]: 15.3%
- inhibition of growth at 10 µM [4]: 100%
- selectivity ratio [6]: > 72.4
- inhibition of growth at 1 µM [7]: 100%
- MIC90 [8]: 1.5 µM (≈ 0.489 µg/mL)
- GI50 (Mycobacterium ulcerans): 9.23 µM
- GI50 [9]: 690 nM
- inhibition of growth at 1 µM [10]: 30.2%
- inhibition of growth at 0.1 µM [11]: 53%
- pIC50 [12]: < 4.30
- GI50 [13]: 3.98 µM

Compound: COc1ccc(-c2cc3c4c(nccc4n2)-c2ccccc2C3=O)cc1
- inhibition of growth at 2 µM [1]: 51.5%
- GI50 [2]: 2.54 µM
- inhibition of growth at 0.5 µM [3]: 10%
- inhibition of growth at 10 µM [4]: 100%
- Activity [5]: Toxic
- selectivity ratio [6]: > 135
- inhibition of growth at 1 µM [7]: 99%
- MIC90 [8]: 0.92 µM (≈ 0.311 µg/mL)
- GI50 (Mycobacterium ulcerans): 8.56 µM
- GI50 [9]: 370 nM
- inhibition of growth at 1 µM [10]: 38.5%
- inhibition of growth at 0.1 µM [11]: 81%
- pIC50 [12]: < 4.30
- GI50 [13]: 3.56 µM
- Activity [14]: Non-toxic

Compound: CCc1ccnc2c1C(=O)c1ccccc1C2=O
- MIC [15]: 12.5 µg/mL (≈ 52.7 µM)

Compound: CN[C@@H]1[C@H](O[C@H]2[C@H](O[C@H]3[C@H](O)[C@@H](O)[C@H](N=C(N)N)[C@@H](O)[C@@H]3N=C(N)N)O[C@@H](C)[C@]2(O)C=O)O[C@@H](CO)[C@H](O)[C@H]1O [STREPTOMYCIN]
- MIC [15]: 2 µg/mL (≈ 3.44 µM)

Compound: CO[C@H]1/C=C/O[C@@]2(C)Oc3c(C)c(O)c4c(O)c(c(/C=N/N5CCN(C)CC5)c(O)c4c3C2=O)NC(=O)/C(C)=C\C=C\[C@H](C)[C@H](O)[C@@H](C)[C@@H](O)[C@@H](C)[C@H](OC(C)=O)[C@@H]1C [RIFAMPIN]
- inhibition of growth at 10 µM [4]: 100%
- inhibition of growth at 1 µM [7]: 100%
- MIC90 [8]: 0.12 µM (≈ 0.0988 µg/mL)
- GI50 [9]: 30 nM
- inhibition of growth at 0.1 µM [11]: 99%
- MIC [15]: 0.5 µg/mL (≈ 0.608 µM)

Compound: CN(C)/C=C/c1nc(-c2ccc(F)cc2)cc2c1C(=O)c1ccccc1C2=O
- inhibition of growth at 2 µM [1]: 60.5%
- GI50 [2]: 3.23 µM
- inhibition of growth at 0.5 µM [3]: 10.2%
- inhibition of growth at 10 µM [4]: 100%
- selectivity ratio [6]: 91
- inhibition of growth at 1 µM [7]: 92%
- MIC90 [8]: 0.88 µM (≈ 0.328 µg/mL)
- GI50 (Mycobacterium ulcerans): 7.49 µM
- GI50 [9]: 410 nM
- inhibition of growth at 1 µM [10]: 27.3%
- inhibition of growth at 0.1 µM [11]: 35%
- pIC50 [12]: 4.43
- GI50 [13]: 3.65 µM

Compound: Cc1ccc(-c2cc3c(c(/C=C/N(C)C)n2)C(=O)c2ccccc2C3=O)cc1
- inhibition of growth at 2 µM [1]: 48.7%
- GI50 [2]: 4.83 µM
- inhibition of growth at 0.5 µM [3]: 15.9%
- inhibition of growth at 10 µM [4]: 100%
- selectivity ratio [6]: 40.4
- inhibition of growth at 1 µM [7]: 100%
- MIC90 [8]: 1.5 µM (≈ 0.553 µg/mL)
- GI50 (Mycobacterium ulcerans): 8.59 µM
- GI50 [9]: 690 nM
- inhibition of growth at 1 µM [10]: 36.2%
- inhibition of growth at 0.1 µM [11]: 39%
- pIC50 [12]: 4.55
- GI50 [13]: 3.69 µM
